≈ marks a conversion by molar mass, not a printed value.
Columns and labels:
[1] = target: Cytochrome P450 3A4 (Homo sapiens, UniProt P08684); experiment: Inhibition of CYP3A4 (unknown origin) after 4 hrs; format: ADME
[2] = AUC (0 to infinity) in OF1 mouse plasma at 10 mg/kg, po; format: ADME, organism-based; design: time infinity, dose 10 mg/kg, route oral
Outline: (§1)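 Single-dose PK; male OF1 mice and male Sprague-Dawley rats, 2 mg/kg iv and 10 mg/kg po. Mouse vehicles: iv 50% 1-methyl-2-pyrrolidinone in saline (1.0 mg/mL); po 5% DMSO/0.5% MC/0.2% Tween80 (1.0 mg/mL). Rat vehicles: iv saline (0.5 mg/mL); po 0.5% MC/0.2% Tween80 (1.0 mg/mL). Plasma and brain exposure read as AUC0-∞ and t1/2.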

[3] = Drug metabolism in rabbit plasma at 100 ng/ml after 4 hrs; format: ADME, cell-free, Oryctolagus cuniculus; settings: read-out: Drug metabolism
Outline: (§2)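 Compound spiked into blank plasma of human, mouse, rat, rabbit, macaque and dog at 100 ng/ml, then incubated in a 37 °C water bath for up to 4 h; percent metabolized reported.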

[4] = tested on: Mus musculus; experiment: Plasma clearance in OF1 mouse at 2 mg/kg, iv; format: ADME, organism-based; design: dose 2 mg/kg, route intravenous; settings: in vivo
Outline: (§3)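 Male OF1 mice given 2 mg/kg iv (50% 1-methyl-2-pyrrolidinone in saline, 1.0 mg/mL) and 10 mg/kg po (5% DMSO/0.5% MC/0.2% Tween80, 1.0 mg/mL); plasma and brain exposure measured; B/P ratio from iv AUC.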

[5] = Elimination half life in Sprague-Dawley rat brain at 10 mg/kg, po; format: ADME, organism-based; design: dose 10 mg/kg, route oral; settings: read-out: beta t1/2 (converted); outline: as §1
[6] = Drug metabolism in guinea pig liver microsomes; format: ADME, Cavia porcellus, Microsome; settings: read-out: Drug metabolism
[7] = AUC (0 to infinity) in OF1 mouse plasma at 2 mg/kg, iv; format: ADME, organism-based; design: time infinity, dose 2 mg/kg, route intravenous; outline: as §1
[8] = Drug metabolism in human plasma at 100 ng/ml after 4 hrs; format: ADME, cell-free; settings: read-out: Drug metabolism; outline: as §2
[9] = Tmax in OF1 mouse brain at 10 mg/kg, po; format: ADME, organism-based; design: dose 10 mg/kg, route oral; outline: as §3
[10] = Drug metabolism in human liver microsomes; format: ADME; settings: read-out: Drug metabolism
[11] = tested on: Mus musculus; experiment: Toxicity in mouse assessed as effect on neurological activity at 10 to 30 mg/kg, po by Irwin test; format: organism-based; design: dose 10-30 mg/kg, route oral; settings: in vivo
Outline: (§4)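 Irwin exploratory general behaviour study in male mice; single oral doses of 0, 10 and 30 mg/kg; behavioural, neurologic and autonomic effects observed.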

[12] = Elimination half life in OF1 mouse plasma at 10 mg/kg, po; format: ADME, organism-based; design: dose 10 mg/kg, route oral; settings: read-out: beta t1/2 (converted); outline: as §1
[13] = tested on: Mus musculus; experiment: Toxicity in mouse assessed as effect on behavioral activity at 10 to 30 mg/kg, po by Irwin test; format: organism-based; design: dose 10-30 mg/kg, route oral; settings: in vivo; outline: as §4
[14] = AUC (0 to infinity) in Sprague-Dawley rat plasma at 10 mg/kg, po; format: ADME, organism-based; design: time infinity, dose 10 mg/kg, route oral; outline: as §1
[15] = Toxicity in po dosed mouse; settings: in vivo
[16] = Dissociation constant, pKa of the compound; format: physicochemical
[17] = target: Voltage-gated inwardly rectifying potassium channel KCNH2 (Homo sapiens, UniProt Q12809); experiment: Inhibition of human ERG current transfected in CHO cells by patch clamp assay; format: cell-based
Outline: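 Whole-cell patch clamp on CHO cells, hERG current; IC50 from n = 4.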

[18] = Elimination half life in OF1 mouse brain at 2 mg/kg, iv; format: ADME, organism-based; design: dose 2 mg/kg, route intravenous; settings: read-out: beta t1/2 (converted); outline: as §1
[19] = tested on: Mus musculus; experiment: Toxicity in mouse assessed as effect on autonomic activity at 10 to 30 mg/kg, po by Irwin test; format: organism-based; design: dose 10-30 mg/kg, route oral; settings: in vivo; outline: as §4
[20] = tested on: Mus musculus; experiment: Toxicity in mouse assessed as appearance of tremor at 100 mg/kg, po; format: organism-based; design: dose 100 mg/kg, route oral; settings: in vivo
Outline: (§5)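 Acute oral group toxicity in mice: behavioural side effects scored (social interaction, motility, preconvulsant signs, convulsions, tremor) after single po doses of 30 and 100 mg/kg.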

[21] = tested on: Heart; experiment: Toxicity in guinea pig heart assessed as effect on coronary pressure at 0.1 to 30 uM; format: tissue-based, Cavia porcellus
[22] = Ratio of AUC (0 to infinity) in brain to plasma in Sprague-Dawley rat at 2 mg/kg, iv; format: ADME, organism-based; design: dose 2 mg/kg, route intravenous; settings: brain and plasma, read-out: Ratio AUC
[23] = Solubility of the compound in form of crystalline free base in water; format: physicochemical
[24] = tested on: Rattus norvegicus; experiment: Antidepression-like activity in po dosed rat assessed as decrease in immobility time by forced swimming test; format: functional
Outline: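 Rat forced-swim test, immobility time as read-out. Test agent given po in MC/0.6% + H2O at 1, 3 and 10 mg/kg; imipramine reference at 60 mg/kg po.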

[25] = target: Histamine H3 receptor (Rattus norvegicus, UniProt Q9QYN8); experiment: Displacement of [3H]-methylhistamine from rat histamine H3 receptor (445 amino acid residues) transfected in human 293 cells after 1 hr by scintillation counting analysis; format: cell-based
[26] = Drug metabolism in rat liver microsomes; format: ADME; settings: read-out: Drug metabolism
[27] = Mutagenic activity in micronucleus (unknown origin) at 5 to 950 ug/mL in absence of human liver microsomes; format: toxicity
Outline: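 In vitro micronucleus test; concentrations 5 to 950 µg/mL, run with and without metabolic activation by human liver microsomes.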

[28] = Drug metabolism in macaque plasma at 100 ng/ml after 4 hrs; format: ADME, cell-free; settings: macaca, read-out: Drug metabolism; outline: as §2
[29] = target: Sigma non-opioid intracellular receptor 1 (Homo sapiens) (UniProt Q99720); experiment: Inhibition of sigma-1 receptor (unknown origin) at 10 uM relative to control
[30] = target: Cytochrome P450 2C19 (Homo sapiens, UniProt P33261); experiment: Inhibition of CYP2C19 (unknown origin) after 4 hrs; format: ADME
[31] = Oral bioavailability in OF1 mouse at 10 mg/kg; format: ADME, organism-based; settings: in vivo; outline: as §3
[32] = tested on: Mus musculus; experiment: Toxicity in mouse assessed as effect on convulsion at 30 mg/kg, po; format: organism-based; design: dose 30 mg/kg, route oral; settings: in vivo; outline: as §5
[33] = tested on: Salmonella typhimurium; experiment: Genotoxicity in Salmonella typhimurium at 3 to 1000 ug/mL by Ames-2 test; format: toxicity, organism-based; settings: salmonella enterica subsp. enterica serovar typhimurium
Outline: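 Ames II bacterial mutagenicity test over 3 to 1000 µg/mL.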

[34] = Drug metabolism in mouse plasma at 100 ng/ml after 4 hrs; format: ADME, cell-free; settings: read-out: Drug metabolism; outline: as §2
[35] = Drug metabolism in mouse liver microsomes; format: ADME, Microsome; settings: read-out: Drug metabolism
[36] = Drug metabolism in rat plasma at 100 ng/ml after 4 hrs; format: ADME, cell-free; settings: read-out: Drug metabolism; outline: as §2
[37] = Toxicity in guinea pig heart assessed as decrease in ventricular contraction at 30 uM relative to control; format: tissue-based, Cavia porcellus, Cardiac ventricle
[38] = Cmax in OF1 mouse brain at 10 mg/kg, po; format: ADME, organism-based; design: dose 10 mg/kg, route oral
Outline: (§6)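 Oral PK at 10 mg/kg po in male OF1 mice (vehicle 5% DMSO/0.5% MC/0.2% Tween80, 1.0 mg/mL) and male Sprague-Dawley rats (vehicle 0.5% MC/0.2% Tween80, 1.0 mg/mL). Cmax and tmax taken from plasma and brain concentration–time profiles.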

[39] = Drug metabolism in macaque liver microsomes; format: ADME, Microsome; settings: macaca, read-out: Drug metabolism
[40] = Cmax in OF1 mouse plasma at 10 mg/kg, po; format: ADME, organism-based; design: dose 10 mg/kg, route oral; outline: as §6
[41] = tested on: Rattus norvegicus; experiment: Plasma clearance in Sprague-Dawley rat at 2 mg/kg, iv; format: ADME, organism-based; design: dose 2 mg/kg, route intravenous; settings: in vivo
Outline: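 Male Sprague-Dawley rats dosed 2 mg/kg iv in saline (0.5 mg/mL) and 10 mg/kg po in 0.5% MC/0.2% Tween80 (1.0 mg/mL); plasma and brain concentrations followed.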

[42] = Elimination half life in OF1 mouse brain at 10 mg/kg, po; format: ADME, organism-based; design: dose 10 mg/kg, route oral; settings: read-out: beta t1/2 (converted); outline: as §1

Sigma non-opioid intracellular receptor 1 (Homo sapiens), sequence (Q99720 whole entry): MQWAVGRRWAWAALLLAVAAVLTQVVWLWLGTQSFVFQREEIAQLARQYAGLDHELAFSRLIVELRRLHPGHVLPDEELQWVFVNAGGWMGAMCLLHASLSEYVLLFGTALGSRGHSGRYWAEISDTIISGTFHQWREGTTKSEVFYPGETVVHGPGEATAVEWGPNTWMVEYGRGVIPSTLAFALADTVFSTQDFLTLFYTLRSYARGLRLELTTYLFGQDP
Voltage-gated inwardly rectifying potassium channel KCNH2, sequence (Q12809 whole entry): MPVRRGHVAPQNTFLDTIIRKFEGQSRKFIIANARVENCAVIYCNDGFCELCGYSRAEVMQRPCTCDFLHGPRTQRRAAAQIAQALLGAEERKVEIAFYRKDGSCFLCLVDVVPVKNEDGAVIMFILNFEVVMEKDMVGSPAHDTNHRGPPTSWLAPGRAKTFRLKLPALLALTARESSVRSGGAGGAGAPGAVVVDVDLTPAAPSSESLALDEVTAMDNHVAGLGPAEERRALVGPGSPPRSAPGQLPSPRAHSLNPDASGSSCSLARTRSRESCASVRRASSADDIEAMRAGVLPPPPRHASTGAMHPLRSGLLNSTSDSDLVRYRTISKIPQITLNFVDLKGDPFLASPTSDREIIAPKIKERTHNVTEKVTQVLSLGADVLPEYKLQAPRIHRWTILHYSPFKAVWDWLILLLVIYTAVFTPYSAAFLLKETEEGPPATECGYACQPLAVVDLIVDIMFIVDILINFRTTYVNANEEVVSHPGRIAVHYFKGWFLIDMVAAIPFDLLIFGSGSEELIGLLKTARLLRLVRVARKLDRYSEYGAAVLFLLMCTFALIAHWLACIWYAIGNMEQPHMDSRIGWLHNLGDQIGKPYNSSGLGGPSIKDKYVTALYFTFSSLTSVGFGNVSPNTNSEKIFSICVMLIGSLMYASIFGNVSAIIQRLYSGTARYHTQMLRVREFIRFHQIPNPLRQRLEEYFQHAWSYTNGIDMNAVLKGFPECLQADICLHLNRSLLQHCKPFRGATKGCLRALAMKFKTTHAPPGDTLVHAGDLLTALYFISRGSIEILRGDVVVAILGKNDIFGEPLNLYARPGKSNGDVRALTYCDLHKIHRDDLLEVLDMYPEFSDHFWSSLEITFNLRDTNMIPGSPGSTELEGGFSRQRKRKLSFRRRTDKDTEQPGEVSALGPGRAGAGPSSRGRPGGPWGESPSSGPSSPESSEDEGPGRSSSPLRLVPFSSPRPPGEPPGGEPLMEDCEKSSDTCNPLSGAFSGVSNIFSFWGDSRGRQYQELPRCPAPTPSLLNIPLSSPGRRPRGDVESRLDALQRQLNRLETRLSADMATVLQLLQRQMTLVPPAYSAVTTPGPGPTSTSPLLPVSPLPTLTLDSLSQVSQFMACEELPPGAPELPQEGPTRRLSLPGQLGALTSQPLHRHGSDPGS
Cytochrome P450 3A4, sequence (P08684 whole entry): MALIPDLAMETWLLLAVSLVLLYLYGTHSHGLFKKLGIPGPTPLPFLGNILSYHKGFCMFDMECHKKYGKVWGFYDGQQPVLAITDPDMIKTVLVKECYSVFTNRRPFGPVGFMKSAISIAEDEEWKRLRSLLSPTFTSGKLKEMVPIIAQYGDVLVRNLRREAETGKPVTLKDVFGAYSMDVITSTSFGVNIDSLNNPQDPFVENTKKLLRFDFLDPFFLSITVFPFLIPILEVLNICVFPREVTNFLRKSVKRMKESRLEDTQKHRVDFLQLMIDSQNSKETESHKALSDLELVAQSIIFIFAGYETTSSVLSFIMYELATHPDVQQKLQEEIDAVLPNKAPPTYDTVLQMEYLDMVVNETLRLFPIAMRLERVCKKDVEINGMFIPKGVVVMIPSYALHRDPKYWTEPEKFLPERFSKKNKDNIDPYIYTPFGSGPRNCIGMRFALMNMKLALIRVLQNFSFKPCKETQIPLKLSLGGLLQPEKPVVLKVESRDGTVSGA
Histamine H3 receptor, sequence (Q9QYN8 whole entry): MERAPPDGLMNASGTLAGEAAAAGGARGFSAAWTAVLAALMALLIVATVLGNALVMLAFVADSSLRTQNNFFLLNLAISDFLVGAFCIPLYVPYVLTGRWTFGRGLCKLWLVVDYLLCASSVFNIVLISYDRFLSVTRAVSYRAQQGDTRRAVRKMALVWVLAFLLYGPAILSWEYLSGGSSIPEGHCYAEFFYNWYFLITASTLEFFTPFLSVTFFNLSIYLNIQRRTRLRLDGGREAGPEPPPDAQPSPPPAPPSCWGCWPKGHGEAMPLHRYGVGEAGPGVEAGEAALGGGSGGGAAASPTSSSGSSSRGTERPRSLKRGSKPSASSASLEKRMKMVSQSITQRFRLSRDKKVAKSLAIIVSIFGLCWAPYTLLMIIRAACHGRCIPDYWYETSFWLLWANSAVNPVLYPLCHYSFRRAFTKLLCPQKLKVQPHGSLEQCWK
Cytochrome P450 2C19, sequence (P33261 whole entry): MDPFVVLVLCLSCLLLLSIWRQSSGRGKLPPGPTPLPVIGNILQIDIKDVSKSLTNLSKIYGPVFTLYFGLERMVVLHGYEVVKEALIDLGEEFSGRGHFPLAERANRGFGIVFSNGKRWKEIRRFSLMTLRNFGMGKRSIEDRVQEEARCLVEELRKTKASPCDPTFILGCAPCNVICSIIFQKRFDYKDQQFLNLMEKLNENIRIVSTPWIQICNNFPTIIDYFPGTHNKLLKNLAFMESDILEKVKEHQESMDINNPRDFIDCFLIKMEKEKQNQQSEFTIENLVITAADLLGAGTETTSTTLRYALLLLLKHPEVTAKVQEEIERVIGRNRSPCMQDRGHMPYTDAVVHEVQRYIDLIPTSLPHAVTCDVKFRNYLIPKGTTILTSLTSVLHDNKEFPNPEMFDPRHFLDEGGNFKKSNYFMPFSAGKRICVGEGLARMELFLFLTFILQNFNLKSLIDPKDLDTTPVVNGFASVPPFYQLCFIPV

Question: Which results are given for `Cc1cc(N2CC[C@H](N3CCC[C@@H]3C)C2)ccc1NC(=O)c1c(C)noc1C`?
Answer: IC50 [1]: > 100 µM; AUC(0-inf) [2]: 1.9 µg·h/mL; metabolised at 4 h, 100 ng/ml [3]: < 5%; clearance [4]: 3 L/h/kg; half-life [5]: 9.4 h; metabolised [6]: 35%; AUC(0-inf) [7]: 0.67 µg·h/mL; metabolised at 4 h, 100 ng/ml [8]: < 5%; Tmax [9]: 0.17 h; metabolised [10]: < 5%; Activity [11]: Non-toxic; half-life [12]: 1.8 h; Activity [13]: Non-toxic; AUC(0-inf) [14]: 3.15 µg·h/mL; MTD [15]: 30 mg/kg; pKa [16]: 10.1; IC50 [17]: 37 µM; half-life [18]: 0.93 h; Activity [19]: Non-toxic; Activity [20]: Toxic; Activity [21]: Non-toxic; Kp [22]: 1.1; solubility [23]: 0.11 mg/mL (≈ 288 µM); Activity [24]: Dose-dependent effect; minimal effective dose ([24]; read-out: MED): 10 mg/kg; Ki [25]: 0.0009 µM; metabolised [26]: < 5%; Activity [27]: Non-toxic; metabolised at 4 h, 100 ng/ml [28]: < 5%; inhibition [29]: 73%; IC50 [30]: > 100 µM; bioavailability [31]: 57%; Activity [32]: Non-toxic; Activity [33]: Non-toxic; metabolised at 4 h, 100 ng/ml [34]: < 5%; metabolised [35]: < 5%; metabolised at 4 h, 100 ng/ml [36]: < 5%; inhibition at 30 µM [37]: 33%; Cmax [38]: 2.62 µg/mL; metabolised [39]: < 5%; Cmax [40]: 1.68 µg/mL; clearance [41]: 1.8 L/h/kg; half-life [42]: 4.7 h

Source: ChEMBL document CHEMBL3085708, “Identification and profiling of 3,5-dimethyl-isoxazole-4-carboxylic acid [2-methyl-4-((2S,3'S)-2-methyl-[1,3']bipyrrolidinyl-1'-yl)phenyl] amide as histamine H(3) receptor antagonist for the treatment of depression” (Bioorg Med Chem Lett, 2013)
